Screens as filed in PubChem.
UPR XBP1 act = activators of adaptive arm of unfolded protein response (XBP1). CHO-XBP1 luciferase reporter, IRE1-XBP1 UPR activation, luminescence; percent of tunicamycin response, DMSO as zero. activation, % at 20 µM. 330,000 tested, 0.33% active. AID 463104;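 active means versus positive control, 20 µM dose yields 30% or more activation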;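 further: 100% = tunicamycin at 10 µg/mL and 0% = DMSO only wells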
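Material: IRE1-XBP1 luciferase reporter CHO line / Quantity: one thousand reporter cells per well / Buffer or medium: F12 with 10% serum / Compound: 20 µM single concentration, DMSO 1% / Times: 6 h treatment, 37 °C / Detection: Steady-Glo luciferase glow luminescence, 10 min after reagent addition / Benchmarks: tunicamycin high, DMSO low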
tim23-1 inh = growth inhibitors of tim23-1 mutant yeast; 330,000 tested, 1.3% active; AID 463212; inhibition, % at 20 µM; S. cerevisiae tim23-1 growth, BacTiter-Glo luminescence, 24 h;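 active means growth inhibition of the mutant yeast at or above 50%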;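 further: temperature-sensitive mutant grown at 25 °C; plate controls were DMSO-treated mutant yeast for no effect and medium wells lacking yeast for full effect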
CHOP UPR activ = apoptotic UPR (CHOP) activation. AID 449763. CHO-CHOP luciferase reporter, luminescence; percent of tunicamycin response over DMSO baseline. activation, % at 10 µM. 330,000 tested, 0.34% active;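 active means at 10 µM dose, activation of 40% or more, normalized to positive control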;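 further: 100% = tunicamycin at 10 µg/mL and 0% = DMSO alone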
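Evaluation: % reporter activation, DMSO baseline versus tunicamycin full activation; System: CHO-CHOP luciferase reporter cell line; Input: 500 cells/well; Incubation: 6 h compound treatment, 37 °C; Measured by: Steady-Glo luciferase luminescence; Dosing: one dose, 10 µM in 0.5% DMSO; Buffer or medium: F12 medium, 10% FBS; Benchmarks: positive tunicamycin 10 µg/mL, negative DMSO alone.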
tim10-1 inh = growth inhibitors of tim10-1 mutant yeast; S. cerevisiae tim10-1 ts strain growth, BacTiter-Glo, 24 h; inhibition, % at 20 µM; 330,000 tested, 2.2% active;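 active means inhibition of at least 40%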;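 further: mutant grown at 25 °C; 0% = DMSO wells with yeast and 100% = wells holding no yeast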
TIM10 inh = growth inhibitors of TIM10 yeast strain | S. cerevisiae TIM10 strain growth, BacTiter-Glo luminescence, 24 h | inhibition, % at 10 µM | 330,000 tested, 1.4% active;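 active means inhibition of 40% or more at the single tested concentration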;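 further: wild-type TIM10 isogenic control strain grown at permissive 25 °C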
tim10-1 conf = tim10-1 yeast growth inhibition, confirmed | inhibition, % at 20 µM | S. cerevisiae tim10-1 ts strain growth, BacTiter-Glo, 24 h | 7,400 tested, 56% active | shares compounds with tim10-1 inh;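 active means inhibition of yeast growth at or above a set limit in either of two repeat tests at 20 µM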;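 further: tim10-1 mutant grown at permissive 25 °C to find synthetic lethal compounds; 0% = DMSO yeast wells and 100% = medium wells without yeast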
* hit, by the source's call; . = no result shown. An excerpt weighted towards active compounds, which were near 3.9% of everything screened.

SMILES	UPR XBP1 act	tim23-1 inh	CHOP UPR activ	tim10-1 inh	TIM10 inh	tim10-1 conf
O=C(O)c1cc(S(=O)(=O)NCCOc2ccccc2)ccc1Cl	-3	-1	1	-7	6	.
CC1CCCN(C(=O)c2cc3ccccc3cc2O)C1 (configuration not stated)	-3	27	2	15	13	.
COc1ccc(OCC(=O)O/N=C(\N)c2ccc(OC)cc2)cc1	-1	13	-2	4	4	.
Nc1cc(=O)[nH]c(SCC(=O)Nc2ccc(N3CCCCC3)cc2)n1	1	3	1	-21	6	.
Cn1c(SC2=CS(=O)(=O)c3ccccc32)nc2ccccc21	-3	33	36	44*	30	30
CC(C)c1ccc(Nc2c([N+](=O)[O-])c(=O)n(C)c3ccccc23)cc1	-2	15	-3	51*	7	52*
CC(C)N(Cc1ccccc1)C(=O)COC(=O)CCC(=O)c1ccc(F)cc1	0	11	0	10	-1	.
COc1cccc(C(=O)Oc2cc(N)n(S(=O)(=O)c3ccc(C)cc3)n2)c1OC	0	32	-4	36	25	.
Cc1nn(-c2ccccc2)c(N2CCCC2)c1/C=N/NC(=S)Nc1ccccc1C(F)(F)F	-1	22	9	41*	24	24
O=C(CSc1cc(Cl)ccc1Cl)NCCN1C(=O)CSC1=O	-1	13	2	6	-5	.
S=C(NCCC(c1ccccc1)c1ccccc1)Nc1ccc(Cl)cc1	-1	27	1	55*	34	20
O=C(CS(=O)(=O)c1ccccc1)Nc1nc(-c2ccccc2)cs1	3	45	1	47*	27	40*
C=CCSC1=N/C(=C\c2cc(OCC)c(OC(C)=O)c([N+](=O)[O-])c2)C(=O)S1	-2	27	-1	42*	12	25
Cc1cc(Nc2ccccc2)c2c([N+](=O)[O-])c(C)cc(C)c2n1	6	45	-3	41*	32	27
CC(C(=O)Nc1ccc2c(c1)OCCO2)N1Cc2ccccc2C1=O (configuration not stated)	-9	-4	-3	9	1	.
COc1ccccc1NC(CC(=O)c1ccccc1)C(=O)OCC(=O)c1ccc(F)cc1 (configuration not stated)	1	33	2	45*	34	40*
O=C(CSc1ccc(C(F)(F)F)cn1)Nc1ccccc1	1	6	0	-11	2	.
CCCCOc1ccc(C(=O)C(CN2CCOCC2)c2ccccc2)cc1 (configuration not stated)	14	1	38	44*	34	35*
O=C(NCC1CCCO1)c1cccc(S(=O)(=O)Nc2ccc(SC(F)F)cc2)c1 (configuration not stated)	-1	3	1	-6	1	.
COc1cccc(N=c2oc3ccc(OC)cc3cc2-c2nc3ccccc3[nH]2)c1	2	-22	6	24	-6	.
COc1ccccc1/C=C/C=C1\Oc2c(ccc(O)c2CN(C)C)C1=O	-1	19	6	-9	2	.
COc1ccc(S(=O)(=O)N2CCN(C(=O)c3ccc([N+](=O)[O-])o3)CC2)cc1	-2	35	5	51*	28	45*
O=C(/C=C/c1cn(-c2ccccc2)nc1-c1ccccc1)Nc1ccc(C(=O)O)cc1	5	13	5	11	8	.
C=CCn1c(O)c(N=Nc2ccccc2)c2ccccc21	-3	7	0	-10	4	.
O=C(Nc1cc(S(=O)(=O)N2CCOCC2)ccc1Cl)C1CCC1	0	4	3	5	8	.
SMILES	UPR XBP1 act	tim23-1 inh	CHOP UPR activ	tim10-1 inh	TIM10 inh	tim10-1 conf
CC(NC(=O)Nc1cccc([N+](=O)[O-])c1)(C(F)(F)F)C(F)(F)F	-2	40	0	42*	22	33*
COc1cc(/C=N/N=C2/C(=O)Nc3ccccc32)cc(OC)c1O	2	43	1	44*	36	52*
COC(=O)c1c(NC(=O)Cn2cnc([N+](=O)[O-])n2)sc2c1CCC(C)C2 (configuration not stated)	4	44	2	50*	32	28
O=C(COC(=O)c1cc(Cl)ccc1[N+](=O)[O-])Nc1cccc2ccccc12	-1	32	-1	47*	38	34*
CC(=O)N1CCN(c2ccnc3cc(Cl)ccc23)CC1	-1	-6	0	-7	-6	.
CCCS(=O)(=O)c1ccc(COC(=O)c2ccc(NC(C)=O)cc2)cc1	-3	29	0	18	0	.
C[C@H](NS(=O)(=O)c1ccc(F)cc1)C(=O)OCC(=O)c1c(N)n(C)c(=O)n(C)c1=O	0	-5	-1	-4	7	.
CCOC(=O)N1CCC(NC(=O)c2ccc3c(c2)N=C(CC)c2ccccc2S3)CC1	-1	40	-1	45*	11	13
COc1ccc(NC(=O)CSc2nnc(C)n2C2CC2)cc1S(=O)(=O)N1CCOCC1	-1	-14	3	-11	-2	.
CC(=O)c1ccc(NC(=S)NC(C)c2ccc(Cl)cc2Cl)cc1 (configuration not stated)	-2	27	2	56*	26	33*
C[C@H]1C=CC(=O)O[C@H]1c1ccccc1	-4	44	3	48*	36	52*
CCn1c(C)c(C)c2cc(C(=O)N3CCc4ccccc4C3)ccc21	-1	47	2	48*	27	1
COc1ccc(N2CCN(C(=O)c3sc4ncn(CC(=O)N5CCCCC5C)c(=O)c4c3C)CC2)cc1 (configuration not stated)	0	-3	0	-11	11	.
CN(C)c1ccc(C(=S)N2CCN(c3ccc([N+](=O)[O-])cc3)CC2)cc1	-5	-24	2	3	6	.
COc1cc(/C=C2\SC(=S)NC2=O)ccc1OS(=O)(=O)c1ccccc1	0	23	-2	43*	26	33*
COc1ccc(Cl)cc1NC(=S)NCCc1ccc(F)cc1	-7	34	-1	51*	33	34*
COc1ccc(C(=O)NC(=S)NCc2ccccc2)cc1OC	-3	25	3	31	-5	.
CCOCCOc1cccc(C(=O)NC(c2ccccc2)c2ccccc2)c1	-5	14	2	14	5	.
COc1ccccc1CNC(=O)CCc1ccccc1	-2	4	1	11	-5	.
CC(NC(=O)CCCCCNC(=O)N1CCn2c1nc1ccccc12)c1ccccc1 (configuration not stated)	-2	1	0	6	10	.
O=C(NC(=S)NC1C2CC3CC(C2)CC1C3)C12CC3CC(CC(C3)C1)C2 (configuration not stated)	0	35	1	46*	39	15
